{"source": "ChEMBL document CHEMBL4145619", "about": "“Computer-Assisted Discovery of Retinoid X Receptor Modulating Natural Products and Isofunctional Mimetics” (J Med Chem, 2018)", "type_in_all_cases": "cell-based", "key": {"[1]": {"target": "T1, Retinoic acid receptor alpha (Homo sapiens) (UniProt P10276)", "T1 sequence (whole entry)": "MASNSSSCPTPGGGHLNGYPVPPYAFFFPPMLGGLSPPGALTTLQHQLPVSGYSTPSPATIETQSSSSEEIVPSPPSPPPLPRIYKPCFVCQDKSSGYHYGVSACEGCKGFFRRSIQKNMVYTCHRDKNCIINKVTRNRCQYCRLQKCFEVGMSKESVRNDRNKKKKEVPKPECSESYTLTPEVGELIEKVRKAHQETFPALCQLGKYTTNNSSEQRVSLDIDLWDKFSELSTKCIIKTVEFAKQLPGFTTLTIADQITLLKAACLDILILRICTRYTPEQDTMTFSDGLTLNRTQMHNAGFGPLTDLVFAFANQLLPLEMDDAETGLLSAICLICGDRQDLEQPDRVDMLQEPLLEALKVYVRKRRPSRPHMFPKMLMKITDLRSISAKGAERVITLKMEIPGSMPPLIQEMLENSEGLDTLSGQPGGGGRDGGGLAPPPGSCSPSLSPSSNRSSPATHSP", "experiment": "Transactivation of human Gal4-fused RARalpha LBD expressed in HEK293T cells at 30 uM after 12 to 14 hrs by dual-glo luciferase assay", "outline": "(§1)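 Single-concentration selectivity profiling in Gal4-hybrid reporter gene assays in HEK293T cells. Each nuclear receptor construct (RAR, PPAR, LXR, FXR, CAR, VDR, PXR, RXR) was tested at 30 μM.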"}, "[2]": {"target": "T2, Nuclear receptor subfamily 1 group I member 3 (Homo sapiens, UniProt Q14994)", "T2 sequence (Q14994 whole entry)": "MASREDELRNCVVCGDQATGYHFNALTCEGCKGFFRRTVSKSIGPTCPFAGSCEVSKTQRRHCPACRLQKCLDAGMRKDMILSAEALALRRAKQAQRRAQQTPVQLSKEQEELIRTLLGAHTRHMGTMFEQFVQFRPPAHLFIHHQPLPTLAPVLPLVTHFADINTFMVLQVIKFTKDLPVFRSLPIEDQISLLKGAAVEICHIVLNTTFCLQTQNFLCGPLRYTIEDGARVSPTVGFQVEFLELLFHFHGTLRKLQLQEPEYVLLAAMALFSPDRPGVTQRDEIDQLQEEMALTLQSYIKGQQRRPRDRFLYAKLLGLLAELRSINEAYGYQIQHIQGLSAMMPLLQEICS", "experiment": "Transactivation of human Gal4-fused CAR LBD expressed in HEK293T cells at 30 uM after 12 to 14 hrs by dual-glo luciferase assay", "outline": "as §1"}, "[3]": {"target": "T3, Retinoic acid receptor RXR-beta (Homo sapiens) (UniProt P28702)", "T3 sequence (whole entry)": "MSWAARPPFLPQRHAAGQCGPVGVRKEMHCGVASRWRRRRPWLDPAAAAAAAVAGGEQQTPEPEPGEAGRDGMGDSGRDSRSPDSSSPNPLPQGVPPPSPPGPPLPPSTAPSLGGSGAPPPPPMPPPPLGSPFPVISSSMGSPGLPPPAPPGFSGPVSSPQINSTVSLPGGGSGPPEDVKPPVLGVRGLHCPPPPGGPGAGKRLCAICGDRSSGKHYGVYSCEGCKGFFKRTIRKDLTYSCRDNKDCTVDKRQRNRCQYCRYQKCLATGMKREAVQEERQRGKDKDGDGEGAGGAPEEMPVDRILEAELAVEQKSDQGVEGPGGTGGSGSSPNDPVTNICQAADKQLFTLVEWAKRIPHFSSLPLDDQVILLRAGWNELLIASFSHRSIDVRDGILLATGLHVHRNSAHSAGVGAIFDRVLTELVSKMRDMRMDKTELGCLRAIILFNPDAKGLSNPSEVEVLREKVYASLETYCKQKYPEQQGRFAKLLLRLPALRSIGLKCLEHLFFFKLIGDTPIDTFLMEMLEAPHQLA", "experiment": "Transactivation of human Gal4-fused RXRbeta LBD expressed in HEK293T cells at 30 uM after 12 to 14 hrs by dual-glo luciferase assay", "outline": "as §1"}, "[4]": {"target": "T3, Retinoic acid receptor RXR-beta (Homo sapiens)", "experiment": "Transactivation of human Gal4-fused RXRbeta LBD expressed in HEK293T cells after 12 to 14 hrs by dual-glo luciferase assay relative to bexarotene"}, "[5]": {"target": "T4, Bile acid receptor (Homo sapiens) (UniProt Q96RI1)", "T4 sequence (whole entry)": "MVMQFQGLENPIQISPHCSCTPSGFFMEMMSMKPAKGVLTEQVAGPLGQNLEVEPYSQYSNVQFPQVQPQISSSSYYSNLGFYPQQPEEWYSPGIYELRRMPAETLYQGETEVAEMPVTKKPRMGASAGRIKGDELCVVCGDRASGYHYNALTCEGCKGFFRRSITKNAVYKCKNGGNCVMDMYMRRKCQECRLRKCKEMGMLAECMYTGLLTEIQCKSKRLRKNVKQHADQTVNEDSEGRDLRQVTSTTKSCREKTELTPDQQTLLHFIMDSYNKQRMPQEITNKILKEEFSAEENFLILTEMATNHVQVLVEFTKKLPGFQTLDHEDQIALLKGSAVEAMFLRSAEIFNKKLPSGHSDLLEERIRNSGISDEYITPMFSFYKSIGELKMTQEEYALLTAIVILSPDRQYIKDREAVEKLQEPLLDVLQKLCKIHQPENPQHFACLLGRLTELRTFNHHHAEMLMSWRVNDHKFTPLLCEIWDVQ", "experiment": "Transactivation of human Gal4-fused FXR LBD expressed in HEK293T cells at 30 uM after 12 to 14 hrs by dual-glo luciferase assay", "outline": "as §1"}, "[6]": {"target": "T5, Oxysterols receptor LXR-alpha (Homo sapiens) (UniProt Q13133)", "T5 sequence (whole entry)": "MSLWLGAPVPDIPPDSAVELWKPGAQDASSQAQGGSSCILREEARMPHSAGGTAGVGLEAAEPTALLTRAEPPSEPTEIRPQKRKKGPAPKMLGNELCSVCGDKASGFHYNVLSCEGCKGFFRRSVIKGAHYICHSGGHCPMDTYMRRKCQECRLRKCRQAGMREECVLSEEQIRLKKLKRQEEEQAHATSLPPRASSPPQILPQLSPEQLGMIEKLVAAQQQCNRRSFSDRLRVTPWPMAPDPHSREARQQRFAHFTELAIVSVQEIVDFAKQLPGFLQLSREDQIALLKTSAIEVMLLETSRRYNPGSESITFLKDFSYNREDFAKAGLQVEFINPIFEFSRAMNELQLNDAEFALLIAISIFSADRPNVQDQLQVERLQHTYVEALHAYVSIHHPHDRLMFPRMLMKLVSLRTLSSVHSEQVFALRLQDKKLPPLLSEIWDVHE", "experiment": "Transactivation of human Gal4-fused LXRalpha LBD expressed in HEK293T cells at 30 uM after 12 to 14 hrs by dual-glo luciferase assay", "outline": "as §1"}}, "note": "Calls of active or inactive are those of the source. No cut-off for these calls is given here.", "data": [{"smiles": "CC1=C2[C@H](/C=C(\\C)C(=O)O)CC[C@@H](C)[C@H]2CC1", "note": "[VALERENIC ACID]", "values": [{"measurement": "Activity", "setting": "[1]", "value": "inactive"}, {"measurement": "Activity", "setting": "[2]", "value": "Not Active"}, {"measurement": "Activity", "setting": "[3]", "value": "Active"}, {"measurement": "fold change (FC)", "setting": "[4]", "value": 69}, {"measurement": "Activity", "setting": "[5]", "value": "inactive"}, {"measurement": "Activity", "setting": "[6]", "value": "inactive"}]}]}
